Measured values: ChEMBL document CHEMBL4406846, “Development of novel multipotent compounds modulating endocannabinoid and dopaminergic systems” (Eur J Med Chem, 2019)
In brackets after ≈: the same amount, converted by molar mass. Activity calls are given as the source filed them. No cut-off for these calls is given here.

What was measured:
[1] = target: T1, Fatty-acid amide hydrolase 1 (Mus musculus, UniProt O08914); assay: Inhibition of FAAH in mouse brain membranes using [14C]-AEA as substrate incubated for 15 mins by scintillation counting method; type: cell membranes
T1 sequence (O08914 whole entry): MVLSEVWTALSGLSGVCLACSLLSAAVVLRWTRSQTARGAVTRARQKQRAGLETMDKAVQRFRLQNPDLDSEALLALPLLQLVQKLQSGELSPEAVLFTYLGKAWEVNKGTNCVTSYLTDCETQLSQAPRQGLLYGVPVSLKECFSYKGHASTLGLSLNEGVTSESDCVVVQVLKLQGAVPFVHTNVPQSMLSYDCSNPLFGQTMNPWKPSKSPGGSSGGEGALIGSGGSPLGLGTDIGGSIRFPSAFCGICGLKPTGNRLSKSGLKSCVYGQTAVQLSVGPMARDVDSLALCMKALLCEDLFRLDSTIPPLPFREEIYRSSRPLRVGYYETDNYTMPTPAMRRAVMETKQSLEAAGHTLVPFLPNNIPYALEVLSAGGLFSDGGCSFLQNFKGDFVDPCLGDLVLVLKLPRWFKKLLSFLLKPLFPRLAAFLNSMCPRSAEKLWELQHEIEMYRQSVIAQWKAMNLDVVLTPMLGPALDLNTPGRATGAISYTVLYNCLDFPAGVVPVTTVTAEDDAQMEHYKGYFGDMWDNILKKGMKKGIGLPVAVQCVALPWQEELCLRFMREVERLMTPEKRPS

[2] = target: T1, Fatty-acid amide hydrolase 1; assay: Inhibition of FAAH in mouse brain membranes assessed as inhibitory constant using [14C]-AEA as substrate incubated for 15 mins by scintillation counting method; type: cell membranes
Summary of the method: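 Mouse brain incubated with 10 μM [¹⁴C]AEA at 37 °C for 15 min, pH 9.0, compound added to the medium. Stopped with chloroform/methanol 2:1; [¹⁴C]ethanolamine released into the aqueous phase measured. Mean of at least three experiments.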

[3] = Solubility of compound in DMSO at pH 3 incubated for […] by HPLC/UV/DAD analysis; type: physicochemical
Summary of the method: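 10 mM DMSO stock diluted to 250 μM (2.5% DMSO) in 50 mM acetic acid (pH 3.0) or 50 mM PBS (pH 7.4). Shaken 24 h at 25 °C, filtered, diluted 1:2 and quantified by HPLC-UV at 254 nm against a 250 μM standard; triplicate average.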

[4] = Chemical stability of compound in DMSO assessed as remaining compound at pH 3 incubated for 24 hrs by HPLC/UV/DAD analysis; type: physicochemical; settings: read-out: Stability
Summary of the method: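 Samples at 250 μM (2.5% DMSO) in 50 mM acetic acid, pH 3.0, held 24 h at 25 °C. HPLC/UV/DAD peak area at 254 nm after 24 h divided by area at T0 × 100; triplicate average.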

NIH3T3 = assay: Cytotoxicity against mouse NIH/3T3 cells assessed as cell viability incubated for 24 hrs by neutral red uptake based assay; settings: NIH3T3, 24 h
Summary of the method: (§1)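 NIH3T3 or U-373-MG cells grown in DMEM with 10% FCS at 37 °C, 5% CO2; compound from DMSO stock diluted in complete medium, 4–100 μM, 24 h. Viability by Neutral Red Uptake (3 h NR loading, acetic acid/ethanol extraction, A540), normalised to % control; IC50 reported. Three experiments in six replicates, Student's t test.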

U373 MG = assay: Cytotoxicity against human U373MG cells assessed as cell viability incubated for 24 hrs by neutral red uptake based assay; set-up: species or system U-373MG ATCC; summary of the method: as §1
[5] = Metabolic stability in rat liver microsomes assessed as apparent decay constant at 5 uM incubated for 60 mins by UV-Vis spectrophotometry; type: ADME, Microsome; settings: 1 h
[6] = Metabolic stability in rat liver microsomes assessed as intrinsic clearance at 5 uM incubated for 60 mins by UV-Vis spectrophotometry; type: ADME, Microsome; settings: read-out: CLH
[7] = Metabolic stability in rat liver microsomes assessed as half life at 5 uM incubated for 60 mins by UV-Vis spectrophotometry; type: ADME, Microsome
[8] = Metabolic stability in human liver microsomes assessed as apparent decay constant at 5 uM incubated for 60 mins by UV-Vis spectrophotometry; type: ADME, Microsome; settings: 1 h
[9] = Metabolic stability in human liver microsomes assessed as intrinsic clearance at 5 uM incubated for 60 mins by UV-Vis spectrophotometry; type: ADME, Microsome; settings: read-out: CLH
[10] = Metabolic stability in human liver microsomes assessed as half life at 5 uM incubated for 60 mins by UV-Vis spectrophotometry; type: ADME, Microsome
IMR-32 [11] = assay: Cytotoxicity against human IMR32 cells at 0.1 to 50 uM incubated for 24 hrs by LDH release assay; type: cell-based; settings: imr-32, 24 h
Summary of the method: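 IMR 32 cells exposed 24 h to 0.1, 0.5, 1, 5, 10 and 50 μM; LDH release expressed as percent of maximal release from Triton X-100-treated cells (100%). Samples run at least in triplicate, mean ± SD.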

IMR-32 [12] = assay: Antiinflammatory activity in human IMR32 cells assessed as reduction in LPS-induced NF-kappaB-DNA binding at 0.5 and 1 uM preincubated for 24 hrs followed by LPS stimulation and measured after 30 mins by ELISA; type: functional, cell-based
Summary of the method: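 IMR 32 cells pre-treated 24 h at 0.5 and 1 μM, then challenged with 100 μg/mL LPS for 30 min; NF-κB p65 binding of nuclear extracts to the DNA consensus sequence measured. Mean ± SEM of 3 independent experiments.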

IMR-32 [13] = assay: Antiinflammatory activity in human IMR32 cells assessed as reduction in LPS-induced NF-kappaB-DNA binding at 0.5 and 1 uM preincubated for 24 hrs followed by LPS stimulation and measured after 30 mins by immunoblot analysis; type: functional, cell-based
[14] = Retention time of compound in human liver microsomes incubated for 30 mins by HPLC analysis; type: ADME, Microsome; settings: 0.5 h
D(2) dopamine receptor = D(2) dopamine receptor (Homo sapiens, UniProt P14416); assay: Displacement of [3H]-spiperone from human D2 receptor expressed in CHO cells co-expressing Galpha16 incubated for 120 mins by liquid scintillation counting method; type: cell-based
Summary of the method: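 Membranes from CHO cells expressing hD2 with Gα16; 2 μg protein/well, 0.08 nM [³H]-spiperone final, 23 °C for 120 min. Stopped by rapid filtration on PEI-soaked GF/B filters, bound radioactivity counted; Ki by Cheng-Prusoff; at least three experiments.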

D(3) dopamine receptor = D(3) dopamine receptor (Homo sapiens, UniProt P35462); assay: Displacement of [3H]-spiperone from human D3 receptor expressed in CHO cells co-expressing Galpha16 incubated for 120 mins by liquid scintillation counting method; type: cell-based
[15] = target: Voltage-gated inwardly rectifying potassium channel KCNH2 (Homo sapiens, UniProt Q12809); assay: Inhibition of human ERG expressed in HEK293 cells […] by patch clamp assay; type: cell-based
Summary of the method: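 HEK293 cells stably expressing hERG under a tetracycline-inducible promoter (10 μg/mL tetracycline for 24, 48 or 72 h). Automated patch clamp, tail current; 0.1, 1 and 10 μM in 0.1% DMSO after 3 min vehicle, 5 min exposure. Residual current vs vehicle gives % inhibition; IC50 estimated; at least two cells.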

[16] = target: Cannabinoid receptor 1 (Mus musculus) (UniProt P47746); assay: Displacement of [3H]CP55, 940 from mouse brain membrane CB1 receptor
Summary of the method: (§2)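 Mouse brain membrane fraction (18000×g pellet) in 50 mM Tris-HCl, 2 mM Tris-EDTA, 3 mM MgCl2, pH 7.4. Rapid filtration binding with the agonist [³H]CP55,940; nonspecific binding defined with 1 μM unlabelled agonist; compound added directly to the incubation.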

[17] = target: Cannabinoid receptor 2 (Mus musculus) (UniProt P47936); assay: Displacement of [3H]CP55, 940 from mouse brain membrane CB2 receptor; summary of the method: as §2
[18] = target: T2, Monoglyceride lipase (Mus musculus) (UniProt O35678); assay: Inhibition of MAGL in mouse brain assessed as release of [3H]glycerol using [3H]-2-OG as substrate incubated for 30 mins by scintillation counting method; type: tissue-based
T2 sequence (whole entry): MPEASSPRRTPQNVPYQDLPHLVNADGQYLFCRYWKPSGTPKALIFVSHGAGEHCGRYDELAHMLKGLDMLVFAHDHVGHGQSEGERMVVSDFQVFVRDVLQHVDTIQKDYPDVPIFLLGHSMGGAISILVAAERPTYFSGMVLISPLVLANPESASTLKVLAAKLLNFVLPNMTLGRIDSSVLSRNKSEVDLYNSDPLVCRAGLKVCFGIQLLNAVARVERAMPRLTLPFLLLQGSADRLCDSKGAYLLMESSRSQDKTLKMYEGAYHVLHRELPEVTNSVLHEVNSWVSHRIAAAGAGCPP
Summary of the method: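 Mouse brain homogenised in 50 mM sodium phosphate pH 8.0 with 0.32 M sucrose, spun sequentially up to 100,000×g. Final supernatant incubated with 10 μM [³H]2-OG at 37 °C for 30 min; stopped with chloroform/methanol and aqueous [³H]glycerol scintillation-counted.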

[19] = Mutagenicity in Salmonella typhimurium TA100 assessed as number of revertants at 5 to 230 uM incubated for 2 days by AMES test; type: toxicity; settings: salmonella enterica subsp. enterica serovar typhimurium, 48 h
[20] = Mutagenicity in Salmonella typhimurium TA100 assessed as number of revertants in presence of liver S9 fraction at 5 to 230 uM incubated for 2 days by AMES test; type: toxicity, subcellular; settings: salmonella enterica subsp. enterica serovar typhimurium, s9, 48 h
[21] = Mutagenicity in Salmonella typhimurium TA98 assessed as number of revertants at 5 to 230 uM incubated for 2 days by AMES test; type: toxicity; settings: salmonella enterica subsp. enterica serovar typhimurium, 48 h
[22] = Mutagenicity in Salmonella typhimurium TA98 assessed as number of revertants in presence of liver S9 fraction at 5 to 230 uM incubated for 2 days by AMES test; type: toxicity, subcellular; settings: salmonella enterica subsp. enterica serovar typhimurium, s9, 48 h

Voltage-gated inwardly rectifying potassium channel KCNH2, sequence (Q12809 whole entry): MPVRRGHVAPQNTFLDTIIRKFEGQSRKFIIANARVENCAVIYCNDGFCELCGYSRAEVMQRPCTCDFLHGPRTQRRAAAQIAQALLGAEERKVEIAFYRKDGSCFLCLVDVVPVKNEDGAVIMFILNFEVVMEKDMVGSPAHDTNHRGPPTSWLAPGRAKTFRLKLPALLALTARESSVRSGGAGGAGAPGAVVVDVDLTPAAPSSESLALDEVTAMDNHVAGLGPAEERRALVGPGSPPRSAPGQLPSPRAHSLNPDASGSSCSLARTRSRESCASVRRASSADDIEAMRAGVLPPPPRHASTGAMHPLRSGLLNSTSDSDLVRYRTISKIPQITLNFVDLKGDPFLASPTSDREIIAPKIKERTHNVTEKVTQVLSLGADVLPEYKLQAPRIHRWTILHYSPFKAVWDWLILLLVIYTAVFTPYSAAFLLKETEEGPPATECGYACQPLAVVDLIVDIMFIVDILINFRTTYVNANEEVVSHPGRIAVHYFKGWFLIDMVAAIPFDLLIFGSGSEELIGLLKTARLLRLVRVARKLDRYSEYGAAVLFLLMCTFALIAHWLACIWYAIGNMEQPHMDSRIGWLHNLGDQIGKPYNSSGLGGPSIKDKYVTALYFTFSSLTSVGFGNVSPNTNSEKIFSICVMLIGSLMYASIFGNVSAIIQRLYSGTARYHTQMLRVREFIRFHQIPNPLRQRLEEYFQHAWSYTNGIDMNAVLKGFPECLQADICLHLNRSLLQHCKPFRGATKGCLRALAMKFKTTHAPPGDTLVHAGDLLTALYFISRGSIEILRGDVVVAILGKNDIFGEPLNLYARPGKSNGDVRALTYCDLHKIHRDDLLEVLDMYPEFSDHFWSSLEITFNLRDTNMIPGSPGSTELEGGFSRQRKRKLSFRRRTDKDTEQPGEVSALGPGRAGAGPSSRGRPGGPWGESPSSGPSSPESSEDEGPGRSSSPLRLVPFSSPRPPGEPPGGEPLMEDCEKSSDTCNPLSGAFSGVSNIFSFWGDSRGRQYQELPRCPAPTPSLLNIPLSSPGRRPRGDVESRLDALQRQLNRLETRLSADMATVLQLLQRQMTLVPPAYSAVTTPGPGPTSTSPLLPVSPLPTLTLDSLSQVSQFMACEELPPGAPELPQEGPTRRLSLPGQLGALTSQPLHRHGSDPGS
D(3) dopamine receptor, sequence (P35462 whole entry): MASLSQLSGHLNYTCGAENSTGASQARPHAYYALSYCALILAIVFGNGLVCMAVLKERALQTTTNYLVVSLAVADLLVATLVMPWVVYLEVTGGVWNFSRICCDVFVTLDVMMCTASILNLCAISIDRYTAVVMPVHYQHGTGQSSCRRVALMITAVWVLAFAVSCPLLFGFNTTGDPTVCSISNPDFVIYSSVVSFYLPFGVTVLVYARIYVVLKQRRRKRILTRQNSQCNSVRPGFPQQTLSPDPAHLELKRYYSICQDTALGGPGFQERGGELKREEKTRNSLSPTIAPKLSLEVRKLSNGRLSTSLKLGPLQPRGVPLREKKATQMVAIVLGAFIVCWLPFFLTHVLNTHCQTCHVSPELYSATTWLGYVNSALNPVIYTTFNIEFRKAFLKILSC
D(2) dopamine receptor, sequence (P14416 whole entry): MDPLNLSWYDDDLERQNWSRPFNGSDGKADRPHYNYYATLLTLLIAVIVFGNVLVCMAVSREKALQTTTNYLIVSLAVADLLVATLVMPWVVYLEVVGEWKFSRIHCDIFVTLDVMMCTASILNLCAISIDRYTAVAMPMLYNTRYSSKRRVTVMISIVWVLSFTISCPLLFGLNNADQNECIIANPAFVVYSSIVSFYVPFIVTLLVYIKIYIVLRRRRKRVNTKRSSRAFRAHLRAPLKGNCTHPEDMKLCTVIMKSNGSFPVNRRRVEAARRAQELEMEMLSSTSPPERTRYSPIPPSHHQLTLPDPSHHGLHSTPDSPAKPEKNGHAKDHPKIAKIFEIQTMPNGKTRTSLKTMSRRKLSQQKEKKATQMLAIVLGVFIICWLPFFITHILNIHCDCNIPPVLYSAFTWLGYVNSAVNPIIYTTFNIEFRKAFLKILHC
Cannabinoid receptor 2 (Mus musculus), sequence (P47936 whole entry): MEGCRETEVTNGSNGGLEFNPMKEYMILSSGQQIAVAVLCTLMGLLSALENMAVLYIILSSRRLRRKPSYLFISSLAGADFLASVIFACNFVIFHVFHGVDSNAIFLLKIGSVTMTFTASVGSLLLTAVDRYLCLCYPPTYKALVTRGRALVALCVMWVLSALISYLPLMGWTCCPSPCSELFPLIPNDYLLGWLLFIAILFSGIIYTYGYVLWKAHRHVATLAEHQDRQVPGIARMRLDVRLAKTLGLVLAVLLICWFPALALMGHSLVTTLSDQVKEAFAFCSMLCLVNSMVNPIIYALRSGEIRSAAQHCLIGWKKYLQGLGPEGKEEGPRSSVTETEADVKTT
Cannabinoid receptor 1 (Mus musculus), sequence (P47746 whole entry): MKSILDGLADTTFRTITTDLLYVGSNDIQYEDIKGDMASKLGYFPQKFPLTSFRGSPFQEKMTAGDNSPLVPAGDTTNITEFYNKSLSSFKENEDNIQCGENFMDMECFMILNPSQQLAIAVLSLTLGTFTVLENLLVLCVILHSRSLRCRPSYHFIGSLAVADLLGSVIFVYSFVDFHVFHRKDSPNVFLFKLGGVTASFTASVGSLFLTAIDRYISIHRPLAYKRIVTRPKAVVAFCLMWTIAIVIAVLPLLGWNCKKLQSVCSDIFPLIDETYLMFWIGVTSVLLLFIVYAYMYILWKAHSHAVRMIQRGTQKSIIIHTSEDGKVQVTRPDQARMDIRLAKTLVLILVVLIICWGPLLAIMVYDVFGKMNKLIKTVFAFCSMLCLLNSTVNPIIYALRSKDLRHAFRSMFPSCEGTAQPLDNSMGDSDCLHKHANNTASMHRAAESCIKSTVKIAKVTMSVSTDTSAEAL

Work on `Cc1cc(C(N)=O)c(-c2cccc(OC(=O)NCCN3CCN(c4ccccc4)CC3)c2)n1C` yielded an IC50 [1] of 175 nM and a Ki [2] of 46 nM.
For `Cc1cc(C(N)=O)c(-c2cccc(OC(=O)NCCN3CCN(c4ccccc4)CC3)c2)[nH]1`, the IC50 [1] was 195 nM and the Ki [2] was 50 nM.
Molecule `NC(=O)c1ccn(-c2cccc(OC(=O)NCCCCCCc3ccccc3)c2)c1` has a solubility [3] of 465 µM (≈ 189 µg/mL), a remaining at 24 h [4] of 92.1% and an IC50 (NIH3T3) of 75000 nM. For the same molecule, the IC50 (U373 MG) was 50000 nM, the K [5] was 0.01379 ×10⁻¹ /min and the microsomal CLint at 5 µM [6] was 23.4 µL/min/mg. For the same molecule, the half-life at 5 µM [7] was 50.3 min, the K [8] was 0.02496 ×10⁻¹ /min and the microsomal CLint at 5 µM [9] was 41.6 µL/min/mg. The half-life at 5 µM [10] was 27.8 min, the Activity (IMR-32 [11]) was “Non-Toxic” and the Activity (IMR-32 [12]) was “Active”. For the same molecule, the Activity (IMR-32 [13]) was “Active” and the Retention_time [14] was 13.72 min.
With `NC(=O)c1ccn(-c2cccc(OC(=O)NCCN3CCN(c4ccccc4)CC3)c2)c1` the IC50 [1] was 58 nM, the Ki [2] was 16 nM and the Ki (D(2) dopamine receptor) was 186 nM. The Ki (D(3) dopamine receptor) was 105 nM, the IC50 [15] was 5300 nM and the inhibition [16] was “inactive”. For the same molecule, the inhibition [17] was “inactive”, the inhibition [18] was “inactive” and the IC50 (NIH3T3) was 5000 nM. The Activity [19] was “Non-Toxic”, the Activity [20] was “Non-Toxic” and the Activity [21] was “Non-Toxic”. The Activity [22] was “Non-Toxic”.
With `NC(=O)c1ccn(-c2cccc(NC(=O)NCCN3CCN(c4ccccc4)CC3)c2)c1` the IC50 [1] was 1600 nM and the Ki [2] was 420 nM.
